Screening data: PubChem, several laboratories
T cell modulator – modulates CD8 T cell binding to vesicles; 2C CD8+ T cell-vesicle binding, flow cytometry; hits give low values; response (vesicle binding), % at 7 µM; 330,000 tested, 0.068% active; AID 2052;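 active means response, share of CD8 T cells binding vesicles, and their 90th percentile fluorescence all below set limits, cut at about 80% in these data, passing the limit was not always enough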;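 further: values below 100% mean blocked vesicle binding to the CD8+ T cells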
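incubation = binding step 1.5 h, 37 °C, antibody labelling 20 min, ice | test system = 2C mouse CD8+ T cells | read-out basis = percent CD8+ FL2 mean versus row control | controls = Peptide-free naked vesicles (low) and QL9 vesicles with 0.7% DMSO vehicle (high) | detection = flow cytometry of vesicle-bound cells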
MPTP inh – blocks calcium-induced mitochondrial swelling. isolated mouse mitochondria, Ca2+ swelling absorbance, 30 min. inhibition, % at 10 µM. 360,000 tested, 1.4% active;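 active means inhibition of 50% or more, scaled per plate between neutral and stimulator controls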;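 further: 0% = DMSO wells given calcium and 100% = 1 mM EGTA wells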
V-ATPase pHluor – yeast V-ATPase proton transport regulation by pHLuorin; S. cerevisiae, pHLuorin cytosolic pH fluorescence; 350,000 tested, 0.37% active; response, % at 10 µM; in the data active means response mostly above about 7.3%, no sharp cut-off; inactive means mostly below about 5.4%; further: actives read high
Exocytosis inh – blocks lytic granule exocytosis; TALL-104 LAMP-1 surface exposure, flow cytometry; cells stimulated with thapsigargin and PMA; AID 651702; 360,000 tested, 0.66% active; inhibition, % at 10 µM;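 active means inhibition above about 55%, limit read from the data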
rCAG binder – molecules binding r(CAG) RNA repeats | inhibition, % at 3 µM | r(CAG) RNA repeat, TO-PRO-1 dye displacement fluorescence | 370,000 tested, 1.3% active;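 active means inhibition above the plate cutoff, the mean of all test compounds on that plate plus 3 SD, cut at about 35% in these data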;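 further: 0% = DMSO alone and 100% = 100 µM mitoxantrone as full dye displacement; higher means more dye released from RNA so lower well fluorescence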
Beta2AR agonist – agonists of human beta-2 adrenergic receptor inducing internalization. Am2.2-beta2AR cells, FAP receptor internalization, flow cytometry. P07550. response, % (test concentration not listed). 340,000 tested, 0.43% active;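 active means response above a set limit, near 3 SD of response in nonfluorescent compounds, cut at about 42% in these data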
Target sequence (P07550 whole entry, looked up): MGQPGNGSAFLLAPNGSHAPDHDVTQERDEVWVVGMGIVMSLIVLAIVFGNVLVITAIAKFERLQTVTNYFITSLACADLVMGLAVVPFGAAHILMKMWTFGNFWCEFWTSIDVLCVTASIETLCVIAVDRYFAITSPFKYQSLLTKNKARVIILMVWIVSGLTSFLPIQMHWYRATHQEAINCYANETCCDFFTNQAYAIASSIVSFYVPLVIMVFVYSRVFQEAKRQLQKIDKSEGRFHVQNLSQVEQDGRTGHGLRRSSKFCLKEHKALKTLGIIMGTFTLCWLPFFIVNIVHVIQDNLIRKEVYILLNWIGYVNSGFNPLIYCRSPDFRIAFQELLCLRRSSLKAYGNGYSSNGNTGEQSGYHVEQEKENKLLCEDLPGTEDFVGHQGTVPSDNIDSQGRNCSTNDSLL
Exocytosis CP01 – lytic granule exocytosis inhibition; shares compounds with Exocytosis inh; TALL-104 cells, LAMP-1 externalization, flow cytometry; stimulated with PMA plus thapsigargin; inhibition, % at 10 µM; 1,500 tested, 11% active; in the data active means inhibition above about 60%;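 further: 0% = stimulated vehicle wells and 100% = unstimulated wells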
Starred values were filed as active, the others as inactive; i = inactive; · = no result shown. Hits are enriched below; roughly 3.8% of the tested compounds scored in any of these assays.

SMILES | T cell modulator | MPTP inh | V-ATPase pHluor | Exocytosis inh | rCAG binder | Beta2AR agonist | Exocytosis CP01
O=C(Nc1nc(-c2ccccc2)cs1)c1ccc2c(=O)n3c(nc2c1)CCCCC3 | 162.8 | 11.5 | -1.4 | 97.2* | 6.2 | 18.1 | 68.2*
CCOc1ccc(CN2CCN(c3ncnc4scc(-c5ccccc5)c34)CC2)cc1 | 139.8 | -2.2 | 4.1 | 87.0* | -0.9 | -5.8 | -11.0
N#Cc1nc(COc2ccccc2Cl)oc1NCc1ccco1 | 241.6 | 2.1 | 0.2 | 56.3* | 3.2 | 3.0 | -8.2
COc1ccc(NC(=O)CSc2cn[nH]n2)c(OC)c1 | 426.1 | 0.2 | -1.7 | -7.0 | -1.4 | 0.5 | ·
COc1cccc(CNCCc2c[nH]c3ccccc23)c1OCc1ccc(F)cc1 | 206.8 | 31.8 | 2.3 | 30.7 | 7.0 | 33.7 | ·
CCOc1ccc(C(=O)NCC(=O)OCc2c(C)noc2C)cc1 | 419.8 | 0.7 | 2.0 | 8.9 | -2.7 | -5.6 | ·
COCCN1CCCc2nc(-c3ccc(Br)cc3)ccc21 | · | · | · | · | 5.4 | · | ·
COc1ccc(C(O)(CCN2CCCCC2)C2CCCCC2)cc1 (stereo not drawn) | 144.5 | -0.1 | -2.3 | 75.2* | -5.4 | 9.1 | -12.0
COC(=O)[C@]12C[C@H](CC(=O)N3CCN(C(=O)c4ccco4)CC3)C(=O)N(Cc3ccco3)C1=C[C@H](C(C)C)O[C@@H]2C1CC1 | · | · | · | · | 4.0 | · | ·
COc1ccc(NC(=O)C2CCN(S(=O)(=O)c3ccc(N4CCCC4=O)cc3)CC2)cc1OC | 136.9 | 1.2 | 1.2 | 1.5 | -0.6 | -9.4 | ·
CCCCN(Cc1ccccc1)C1CCN(Cc2ccccc2)CC1 | 164.8 | -0.2 | 0.9 | 68.4* | -8.7 | 6.5 | -11.9
COc1cc(CNCCc2ccccc2)cc(Cl)c1OCc1ccccc1 | 839.7 | 6.2 | -4.9 | 98.8* | -2.1 | 27.9 | 7.1
O=C(Nc1sc2c(c1C(=O)NCc1ccco1)CCCC2)c1ccc2c(c1)OCO2 | 272.1 | 0.7 | -1.1 | 59.2* | 20.8 | 6.7 | -2.1
CC(C)[C@H](NC(=O)c1ccccc1)C(=O)OCC(=O)N1CCc2ccccc2C1 | 263.6 | -1.7 | 2.9 | 68.3* | -6.0 | 0.3 | -4.5
O=C(Nc1ccc(F)cc1F)c1cc(-c2ccc(Cl)cc2)nc2ccccc12 | · | · | · | · | 4.5 | · | ·
CCOC(=O)C1(CCOc2ccccc2)CCN(Cc2cc(OC)c(O)c(OC)c2)CC1 | 180.0 | -0.4 | -9.7 | 76.6* | -6.1 | 4.6 | 9.6
O=C(c1ccco1)N1CCC(c2nc(-c3ccccc3Cl)no2)CC1 | 317.1 | 0.3 | 6.1 | 99.9* | -6.5 | -11.0 | -5.5
COC(=O)c1c(NC(=O)c2ccc(C(=O)c3ccccc3)cc2)sc2c1CC(C)(C)NC2(C)C | · | 1.5 | 1.4 | 67.4* | 6.8 | · | 63.4*
CCOc1ccc(S(=O)(=O)n2cc(-c3ccccc3)c(N)n2)cc1 | 99.0 | 0.7 | 1.3 | 66.9* | 3.0 | 0.1 | -7.5
COc1ccc(N(CC(=O)NCCSCc2cccc(Cl)c2)S(C)(=O)=O)cc1Cl | 185.3 | 0.4 | 1.3 | 59.8* | -3.3 | 8.1 | -9.7
CC(C)(C)CC(C)(C)N=C1Nc2cc(Cl)c(Cl)cc2NC12C[C@H]1CCC(=O)N3CC[C@@H](C2)[C@@H]13 (stereo partly drawn) | · | 1.6 | -3.0 | 75.7* | 0.9 | 28.0 | -12.1
COc1ccc(F)cc1CN1CCN(c2ncnc3scc(-c4ccccc4)c23)CC1 | 181.8 | 1.3 | 0.2 | 70.0* | -1.3 | -0.4 | 9.8
Cc1cccc(C(=O)Nc2nc3ncccn3c2-c2ccc(F)c(F)c2)c1 | · | · | · | · | 4.1 | · | ·
COC(=O)[C@H](C(C)C)N1CCc2nnn(Cc3ccc(C)cc3)c2-c2cc(F)ccc2S1(=O)=O | · | · | · | · | -1.2 | · | ·
CCC(C)n1nnc2c(=O)oc3ccccc3c21 (stereo not drawn) | · | 0.2 | 1.6 | -6.4 | · | -4.8 | ·
SMILES | T cell modulator | MPTP inh | V-ATPase pHluor | Exocytosis inh | rCAG binder | Beta2AR agonist | Exocytosis CP01
O=C(NCc1ccccc1)OC1CC2CC1[C@H]1CCCCN1C2 (stereo partly drawn) | · | · | · | · | 6.8 | · | ·
C=C(C)COc1ccc(-c2[nH]ncc2-c2ccccc2)c(O)c1 | 350.9 | 5.0 | 0.8 | 85.1* | 5.7 | -2.9 | 4.1
COc1ccccc1C(=O)Nc1ccc(NC(=O)c2ccco2)cn1 | 607.8 | 0.3 | -3.5 | 9.6 | -0.4 | -10.0 | ·
O=C(c1ccc(Cl)cc1)N1CCC(Oc2cccnc2)CC1 | · | · | · | · | -0.1 | · | ·
CSc1cccc(NC(=S)N(CCCN2CCCC2)Cc2cccn2Cc2ccc(Cl)cc2)c1 | 388.3 | 0.9 | -0.1 | 92.6* | -2.4 | 32.9 | 62.9*
CC(NCCCOc1cccc2ccccc12)c1ccccc1 (stereo not drawn) | 435.8 | 14.4 | 3.3 | 61.0* | 6.3 | 15.8 | -5.3
COc1ccc(C(=O)Nc2ccc(Cl)cc2C(=O)NCc2ccco2)cc1OC | 164.9 | 1.3 | -2.9 | 60.0* | 4.6 | -1.6 | 44.3
N#Cc1ccc(CSc2ccccn2)c(Cl)c1 | 162.9 | 0.1 | 2.8 | 80.7* | -5.7 | -8.0 | -4.0
COc1cc(C(C)=O)ccc1OCC(=O)NCC(c1ccc(F)cc1)N1CCOCC1 (stereo not drawn) | 505.6 | -1.3 | -0.8 | 61.6* | 1.1 | -0.6 | -4.7
COCc1cc(C)nc2sc(C(=O)Nc3ccc(C(=O)OC)cc3)c(N)c12 | 330.0 | 0.3 | 1.9 | 84.8* | 0.9 | -2.5 | -5.9
CCC(C)[C@H](N)c1cn([C@@H](Cc2cc3ccccc3[nH]2)C(=O)N2CCNCC2)nn1 (stereo partly drawn) | · | 0.8 | -6.1 | 3.2 | 9.8 | 1.9 | ·
COc1ccccc1NC(=O)CSc1nc2sc(C)c(C)c2c(=O)n1C | 257.5 | 29.9 | -1.1 | 59.7* | 1.5 | 2.9 | -14.0
O=C(Nc1ncccn1)c1ccc(Cl)c([N+](=O)[O-])c1 | 398.7 | 1.2 | 2.7 | -4.0 | 1.5 | -3.1 | ·
CCN(CC)C(=O)CC[C@H]1CC[C@]2(CCCN(C(=O)c3ccco3)C2)O1 | · | · | · | · | -0.5 | · | ·
CCOC(=O)C1(CCOc2ccccc2)CCN(Cc2ccc(OC)c(O)c2)CC1 | 246.8 | 9.0 | -2.5 | 71.0* | 0.4 | 3.5 | -12.3
COc1ccccc1Cc1c(-c2ccco2)nc2ccc(Cl)cn12 | · | -2.0 | · | 81.9* | 18.4 | · | 4.0
O=C(CNCc1ccc(Cl)cc1)Nc1cc(S(=O)(=O)N2CCCC2)ccc1Cl | · | 0.0 | -6.9 | 77.4* | 6.8 | 11.3 | -9.3
C[C@@H](NC(=O)c1ccc(C#Cc2cccc(F)c2)cn1)C(C)(C)O | · | · | · | · | 1.0 | · | ·
Cc1ccc(NC(=O)[C@@H]2CC(=O)O[C@@H]2c2ccccc2)cc1C | · | · | · | · | -0.1 | · | ·
CC1(C)CC2CC(C)(CN2C(=O)NC(=O)c2ccccc2)C1 (stereo not drawn) | 395.0 | 0.9 | -1.4 | 65.8* | -4.8 | -5.2 | -4.6
COc1cc(C(=O)Nc2sc3c(c2C(=O)NCc2ccco2)CCCC3)cc(OC)c1OC | 231.1 | 0.3 | 0.8 | 55.0 | 2.9 | -1.3 | ·
O=C(CSc1ncnc2c1cnn2CCc1ccccc1)Nc1cccc(C(F)(F)F)c1 | 189.5 | 11.1 | 0.7 | 82.6* | 3.5 | -4.4 | 2.7
